The source of these data is ChEMBL document CHEMBL5335790, “Design, synthesis and biological evaluation of novel 2,4-thiazolidinedione derivatives able to target the human BAG3 protein” (Eur J Med Chem, 2023).

Calls of active or inactive are those of the source. The calls are words filed in the database; no cut-off is given here.

Test [1] has as its system HD-MB03. Put plainly: Sensitization of chemotherapy induced cytotoxicity against human HD-MB03 cells assessed as inhibition of cell growth at 1.25 uM incubated for 72 hrs in presence of 0.25 unit of vincristine, etoposide, cisplatin, cyclophosphamide by resazurin dye based analysis (reference value: 73.44 +/- 0.92%). The class given is functional.
Test [2] relates to HD-MB03. Kind of test: Sensitization of chemotherapy induced cytotoxicity against human HD-MB03 cells assessed as inhibition of cell growth at 20 uM incubated for 72 hrs in presence of 2 unit of vincristine, etoposide, cisplatin, cyclophosphamide by resazurin dye based analysis (reference value: 97.7 +/- 1.3%). The class given is functional.
Test [3] deals with HD-MB03. Kind of test: Induction of cell cycle arrest in human HD-MB03 cells assessed as accumulation of cells at S phase at 10 uM incubated for 48 hrs by RNase/PI staining based cytofluorimetric analysis (reference value: 40.9%). The class given is functional.
Test [4] relates to HD-MB03. Kind of test: Sensitization of chemotherapy induced cytotoxicity against human HD-MB03 cells assessed as inhibition of cell growth at 20 uM incubated for 72 hrs in presence of 0.12 unit of vincristine, etoposide, cisplatin, cyclophosphamide by resazurin dye based analysis (reference value: 51.43 +/- 1.17%). The class given is functional. A general note: Resazurin is reduced to fluorescent resorufin, in cell work by metabolically active cells.

The subject of test [5] is HD-MB03. Put plainly: Sensitization of chemotherapy induced cytotoxicity against human HD-MB03 cells assessed as inhibition of cell growth at 2.5 uM incubated for 72 hrs in presence of 0.25 unit of vincristine, etoposide, cisplatin, cyclophosphamide by resazurin dye based analysis (reference value: 73.44 +/- 0.92%). The class given is functional.
Test [6] deals with HD-MB03. Put plainly: Induction of apoptosis in human HD-MB03 cells at 20 uM by Annexin V-FITC/PI staining based cytofluorimetric analysis. The class given is functional, cell-based. Conditions: time 48-72 hrs, TDE = time-dependent effect. An outline of the steps:
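HD-MB03 cells treated with 20 µM, then stained with annexin V-FITC and PI and analysed by flow cytometry. Mean ± SEM of three independent experiments; 2-way ANOVA with Tukey correction.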

The subject of test [7] is HD-MB03. Kind of test: Induction of autophagy in human HD-MB03 cells assessed as increase in LC3 green fluorescence at 20 uM incubated for 24 hrs by immunofluorescence analysis. The class given is functional, cell-based. Summed up:
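HD-MB03 cells transfected with a fluorescent LC3 plasmid, then treated 24 h later with 20 µM, alone or with chloroquine, for 24 h. Live cells stained 30 min with 50 nM LysoTracker Red and 10 µM Hoechst, then imaged by confocal microscopy. Fluorescence per field was expressed relative to DMSO control set to 1. Mean ± SD of three experiments; 2-way ANOVA.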

In test [8] the target is BAG family molecular chaperone regulator 3 (Homo sapiens, UniProt O95817). Put plainly: Binding affinity to CM4 sensorchip immobilized C-terminal His tagged human BAG3 transfected in HEK293T cells assessed as binding capacity at 50 uM by SPR analysis. Summed up: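 SPR screen on BAG3-His amine-coupled to a CM4 chip at 60 µg/mL in pH 2.8 acetate. Compound at 50 µM in PBS with 5% DMSO and 0.05% P20 was injected for 90 s at 30 µL/min, then washed. Chip regenerated with 10 mM glycine pH 3. Bound RU read at equilibrium against a void flow cell; 3–10 repeats, mean ± SEM.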
For orientation: Surface plasmon resonance follows binding to a sensor surface in real time, without labels.

Test [9] relates to HD-MB03. Put plainly: Sensitization of chemotherapy induced cytotoxicity against human HD-MB03 cells assessed as inhibition of cell growth at 2.5 uM incubated for 72 hrs in presence of 0.12 unit of vincristine, etoposide, cisplatin, cyclophosphamide by resazurin dye based analysis (reference value: 51.43 +/- 1.17%). The class given is functional.
Test [10] has as its system HD-MB03. Kind of test: Sensitization of chemotherapy induced cytotoxicity against human HD-MB03 cells assessed as inhibition of cell growth at 5 uM incubated for 72 hrs in presence of 0.5 unit of vincristine, etoposide, cisplatin, cyclophosphamide by resazurin dye based analysis (reference value: 83.74+/- 0.54%). The class given is functional.
In another test the test system is A549. Kind of test: Antiproliferative activity against human A549 cells assessed as cell growth inhibition incubated for 72 hrs by resazurin dye based analysis. The class given is functional. Summed up:
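Cells seeded at 2000/well, treated 24 h later with compounds in a 6-point 2-fold dose series, duplicate wells, two independent experiments. After 72 h, resazurin was added at 44 µM final for 3 h at 37 °C and fluorescence was read at 590 nm. Viability was normalized to 1 µM bortezomib (positive) and 0.5% DMSO (negative) controls. GI50 is the mean ± SEM of dose-response curves.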

In test [11] the test system is HD-MB03. Kind of test: Induction of apoptosis in human HD-MB03 cells assessed as increase in total apoptotic cells at 20 uM incubated for 24 hrs in presence of chloroquine by Annexin V-FITC/PI staining based cytofluorimetric analysis. The class given is functional, cell-based. An outline of the steps:
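HD-MB03 cells exposed to 20 µM with or without chloroquine for 24 h, then stained with annexin V-FITC and PI for flow cytometry. Mean ± SEM of three independent experiments.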

For test [12], the system named is HD-MB03. Put plainly: Sensitization of chemotherapy induced cytotoxicity against human HD-MB03 cells assessed as inhibition of cell growth at 10 uM incubated for 72 hrs in presence of 0.5 unit of vincristine, etoposide, cisplatin, cyclophosphamide by resazurin dye based analysis (reference value: 83.74+/- 0.54%). The class given is functional.
The test system of test [13] is HD-MB03. Put plainly: Sensitization of chemotherapy induced cytotoxicity against human HD-MB03 cells assessed as inhibition of cell growth at 1.25 uM incubated for 72 hrs in presence of 0.5 unit of vincristine, etoposide, cisplatin, cyclophosphamide by resazurin dye based analysis (reference value: 83.74+/- 0.54%). The class given is functional.
Test [14] deals with HD-MB03. Kind of test: Sensitization of chemotherapy induced cytotoxicity against human HD-MB03 cells assessed as inhibition of cell growth at 10 uM incubated for 72 hrs in presence of 2 unit of vincristine, etoposide, cisplatin, cyclophosphamide by resazurin dye based analysis (reference value: 97.7 +/- 1.3%). The class given is functional.
Test [15] has as its system HD-MB03. Kind of test: Sensitization of chemotherapy induced cytotoxicity against human HD-MB03 cells assessed as inhibition of cell growth at 10 uM incubated for 72 hrs in presence of 0.25 unit of vincristine, etoposide, cisplatin, cyclophosphamide by resazurin dye based analysis (reference value: 73.44 +/- 0.92%). The class given is functional.
In test [16] the test system is HD-MB03. Kind of test: Cytotoxicity against human HD-MB03 cells assessed as inhibition of cell growth at 20 uM incubated for 72 hrs by resazurin dye based analysis relative to control. The class given is functional. Summed up:
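Resazurin viability in HD-MB03 cells, 2000/well, single-agent arm of the 6x6 matrix. Inhibitor was added 24 h after seeding, in a 6-point 2-fold series, duplicates, two independent experiments. After 72 h exposure, resazurin was added at 44 µM final for 3 h at 37 °C and fluorescence read at 590 nm. Viability normalized to 1 µM bortezomib and 0.5% DMSO controls.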

In test [17] the test system is HD-MB03. Put plainly: Sensitization of chemotherapy induced cytotoxicity against human HD-MB03 cells assessed as inhibition of cell growth at 5 uM incubated for 72 hrs in presence of 1 unit of vincristine, etoposide, cisplatin, cyclophosphamide by resazurin dye based analysis (reference value: 91.53 +/- 1.15%). The class given is functional.
The subject of test [18] is HD-MB03. Kind of test: Induction of cell cycle arrest in human HD-MB03 cells assessed as accumulation of cells at G2/M phase at 10 uM incubated for 48 hrs by RNase/PI staining based cytofluorimetric analysis (reference value: 4.4%). The class given is functional.
Test [19] relates to HD-MB03. Kind of test: Sensitization of chemotherapy induced cytotoxicity against human HD-MB03 cells assessed as inhibition of cell growth at 5 uM incubated for 72 hrs in presence of 2 unit of vincristine, etoposide, cisplatin, cyclophosphamide by resazurin dye based analysis (reference value: 97.7 +/- 1.3%). The class given is functional.

In general, inhibition refers to the percentage by which the read-out fell short of the control. For orientation: GI50 means the concentration that inhibits growth by half.

BAG family molecular chaperone regulator 3, sequence (O95817 whole entry): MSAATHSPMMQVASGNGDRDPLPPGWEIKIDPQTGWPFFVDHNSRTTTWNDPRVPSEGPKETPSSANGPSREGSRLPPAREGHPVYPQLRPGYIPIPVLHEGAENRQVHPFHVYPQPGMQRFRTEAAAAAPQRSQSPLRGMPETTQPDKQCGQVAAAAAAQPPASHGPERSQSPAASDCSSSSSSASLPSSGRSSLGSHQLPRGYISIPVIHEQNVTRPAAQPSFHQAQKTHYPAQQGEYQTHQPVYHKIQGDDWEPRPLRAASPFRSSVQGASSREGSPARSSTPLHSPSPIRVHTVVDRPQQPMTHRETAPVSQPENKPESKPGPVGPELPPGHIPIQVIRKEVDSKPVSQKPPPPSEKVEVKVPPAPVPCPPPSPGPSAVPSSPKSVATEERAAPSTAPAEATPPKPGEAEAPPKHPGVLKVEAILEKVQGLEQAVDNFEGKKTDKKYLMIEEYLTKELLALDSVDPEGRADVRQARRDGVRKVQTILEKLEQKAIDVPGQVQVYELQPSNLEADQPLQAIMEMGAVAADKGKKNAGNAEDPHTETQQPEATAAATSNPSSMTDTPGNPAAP

On to `CC(C(=O)N1CCOCC1)N1C(=O)S/C(=C\c2cccc(O)c2O)C1=O` (racemic), for which the inhibition at 1.25 µM was determined as 70.3% in the test on HD-MB03 [1] and 82.7% in the test with HD-MB03 [13]. The inhibition at 20 µM is 90.5% in the test with HD-MB03 [2], 75% in the test with HD-MB03 [4] and 52.9% with HD-MB03 [16]. The Activity in the test on HD-MB03 [3] was 41.44%; with HD-MB03 [6], “Tde”; in [8] it was over 5 RU; in the test with HD-MB03 [18], 6.11%. Moreover, the inhibition at 2.5 µM in the test with HD-MB03 [5] was 69.9%; in the test with HD-MB03 [9] it was 53.4%. Moreover, the outcome in the test on HD-MB03 [7] and in the test on HD-MB03 [11] was Active. The inhibition at 5 µM in the test with HD-MB03 [10] amounted to 88.4%; in the test on HD-MB03 [17] it was 92%; in the test on HD-MB03 [19], 95.2%. Further, the 50% growth inhibitory concentration (GI50) in the test on A549 was determined as 28 µM. The inhibition at 10 µM worked out at 89.1% with HD-MB03 [12], 93.2% with HD-MB03 [14] and 82.2% in the test with HD-MB03 [15].
